For data set [1], the system named is Mus musculus. Nature of the data set: Induction of flushing response in ip dosed C57/BL6 mouse. Type of data set: organism-based, C57Bl/6. To be noted: in vivo. The procedure, abridged:
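Male C57Bl/6 mice, 8-10 weeks, anesthetized with Nembutal i.p. (80 mg/10 ml/kg). Laser Doppler perfusion imaging centred on the ventral right ear. After a 3 min baseline, vehicle or agonist is given i.p. (5 ml/kg) and readings continue about 15 min. Output is % change from pre-injection baseline, 3-26 animals per group.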

A further data set has as its system Adipocyte. Description: Inhibition of isoproterenol-induced lipolysis in human subcutaneous adipocytes after 5 hrs.
The subject of data set [2] is Mus musculus. Description: Reduction of free fatty acid level in ip dosed C57/BL6 mouse plasma after 10 mins. Type of data set: functional, organism-based. The conditions noted are these: C57Bl/6. In outline:
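Male C57Bl/6 mice, 8-10 weeks (~25 g), fasted 16 hr, dosed i.p. with compound in PBS or PBS vehicle (5 ml/kg). Killed after 10 min; cardiac blood taken and serum obtained by centrifugation at 4°C. NEFA measured colorimetrically with the NEFA-C two-reagent kit, 37°C incubations, A550. Three or more experiments in triplicate; one-way ANOVA with Bonferroni.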

The test system of a further data set is Rattus norvegicus. Nature of the data set: Reduction of free fatty acid level in po dosed Sprague-Dawley rat plasma relative to baseline. Type of data set: functional. Further details: scale not given: the % may be the effect or the level left. In outline:
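Male Sprague-Dawley rats, 7-10 weeks (~350 g), jugular vein cannulated, fasted 16 hr. Baseline blood drawn, then oral vehicle (PBS, 5% HPBCD or 0.5% methylcellulose) or drug at 2 ml/kg. Blood sampled via cannula at set times; serum NEFA assayed by NEFA-C kit, A550. Expressed as % baseline FFA, four or more independent experiments.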

For data set [3], the system named is Mus musculus. Nature of the data set: Inhibition of nicotinic acid induced flushing response in ip dosed C57/BL6 mouse. Type of data set: functional, organism-based. To be noted: C57Bl/6. The procedure, abridged: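 Laser Doppler ear flushing in anesthetized male C57Bl/6 mice. Vehicle or competing agonist is given i.p. together with Nembutal, 10 min before baseline. After a 3 min baseline, nicotinic acid 30 mg/kg i.p. is injected. Response is % change from pre-nicotinic acid baseline, 5 or 11 animals per group.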

Activity calls are given as the source filed them. The rule behind the calls is not given here.

For `O=C(O)c1cc(Cc2cccc(Cl)c2)[nH]n1`, in the data set on Mus musculus [1], the Activity result is given as “Non-toxic”.
Usually EC50 stands for the midpoint of the concentration-response curve. As to `O=C(O)c1cc(Cc2cccc(Br)c2)[nH]n1`, the EC50 with Adipocyte was 103 µM. For the same compound, the Activity result is “Dose-dependent effect” in the data set with Mus musculus [2], 75% in the data set on Rattus norvegicus and “Non-toxic” in the data set on Mus musculus [1].
Consider `Cc1cc(C(=O)O)n[nH]1`, for which, in the data set with Adipocyte, the EC50 came to 1.4 µM. In addition, the Activity entry is “Dose-dependent effect” in the data set on Mus musculus [2], 75% in the data set with Rattus norvegicus and “Toxic” in the data set with Mus musculus [1].
Compound `Cc1cc(C(=O)O)on1` came in with an EC50 in the data set on Adipocyte of 5.3 µM. Besides, the Activity in the data set on Rattus norvegicus is recorded as 75%; in the data set with Mus musculus [1] it was “Toxic”.
In the case of `O=C(O)c1cc(Cc2cccc(F)c2)[nH]n1`, a half-maximal response with Adipocyte (EC50) required 32.6 µM. In addition, the Activity entry with Mus musculus [2] was “Dose-dependent effect”; with Rattus norvegicus, 75%; in the data set with Mus musculus [1], “Non-toxic”.
As for `O=C(O)c1cccnc1` [NIACIN], the EC50 with Adipocyte came out at 0.9 µM. The Activity entry with Mus musculus [1] is given as “Toxic”.
For the compound `CC(C)c1cc(C(=O)O)n[nH]1`, the Activity entry in the data set on Mus musculus [2] is “Dose-dependent effect”; with Rattus norvegicus it was 75%; with Mus musculus [1], “Non-toxic”.
As for `O=C(O)c1cc(Cc2cccc(Cl)c2)n[nH]1`, a half-maximal response in the data set on Adipocyte (EC50) required 72.5 µM. The Activity result in the data set with Mus musculus [2] is “Dose-dependent effect”; in the data set on Rattus norvegicus, 75%. Moreover, in the data set on Mus musculus [3], the result was Active.

Values taken from ChEMBL document CHEMBL1147980, “Nicotinic acid receptor agonists differentially activate downstream effectors” (J Biol Chem, 2007).
